The test system of one assay is ANO 1. It counts as cell-based, rat. The note with it: for Effect on ANO 1 current density (channel activation): bath application of 20 µM TFP or 50 µM J-8 for 10–70 min. The gist of the method: (§1)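 HEK 293 cells transiently transfected with rat ANO with C-terminal YFP tag; cells of similar YFP intensity recorded whole-cell. Bath (mM): 150 CsCl, 10 HEPES, 10 EGTA, pH 7.4. Pipette: 150 mM Cl−, 10 mM HEDTA, 10 mM HEPES, pH 7.0, free Ca2+ 0.7–62 µM. Ramps −80 to +80 mV (1 s), every 15 s from 2 min after breakthrough; current density in pA/pF.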

For another assay, the system named is ANO 2. The format is cell-based, rat. Conditions: for Effect on ANO 2 current density (channel activation): bath application of 20 µM TFP or 50 µM J-8 for 10–70 min. The essentials:
as §1

The target of another assay is CaM (Bos taurus, UniProt P62157). Briefly: Badan fluorescence peptide-binding assay with CaM. The note with it: 3 µM peptide, 1.5 µM CaM, free Ca2+ 0.007 to 10 µM.
The target in assay [1] is Badan-labeled ANO 2 RCBM peptide, mutant m2,6 (rat). Briefly: other fluorescence titration.
Assay [2] addresses Badan-labeled ANO 2 RCBM peptide, mutant m15,20 (rat). The assay can be described thus: other fluorescence titration.
Assay [3] addresses Badan-labeled ANO 1 RCBM peptide, mutant m2,6 (rat). The assay can be described thus: other fluorescence titration.
Assay [4] deals with Badan-labeled ANO 1 RCBM peptide, mutant m15,20 (rat). The assay can be described thus: other fluorescence titration.

This is an account of results in publication PMC3787769 (The Journal of General Physiology, 2013).

Turning to `CN[C@@H]1C[C@H]2O[C@@](C)([C@@H]1OC)n1c3ccccc3c3c4c(c5c6ccccc6n2c5c31)C(=O)NC4` [staurosporine], the “Effect on ANO 1 channel activation or inactivation” value in the assay with ANO 1 (0.2–2 µM, 5–50 min, applied to the bath solution, 6 cells, unpublished data) is “did not detect any effect”. The “Effect on ANO 2 channel activation or inactivation” value in the assay with ANO 2 (0.2–2 µM, 5–50 min, applied to the bath solution, 18 cells, unpublished data) is “did not detect any effect”.
Turning to `CN1CCN(CCCN2c3ccccc3Sc3ccc(C(F)(F)F)cc32)CC1` [TFP, trifluoperazine], the “Effect on ANO 1 current density (channel activation)” value in the assay with ANO 1 is “did not significantly reduce”. Also, in the assay with ANO 2, the “Effect on ANO 2 current density (channel activation)” value is listed as “did not significantly reduce”.
Turning to RKLEYEEEASYGVFYKEQPIDEVRK [ANO ctrl], the “CaM binding of Badan-labeled peptide (Ca2+-dependent change of emission spectra)” value at CaM is “completely abolished CaM binding”.
`NCCCCCCCCNS(=O)(=O)c1cccc2c(I)cccc12` [J-8]: the “Effect on ANO 1 current density (channel activation)” value in the assay on ANO 1 is recorded as “did not significantly reduce”. Moreover, the “Effect on ANO 2 current density (channel activation)” value with ANO 2 is listed as “did not significantly reduce”.
Regarding “wild-type calmodulin (wt CaM), purchased (from UniProt P0DP23 1-149) (natural protein)”, the EC50 of free Ca^2+ for CaM binding in assay [1] was 6 µM; in assay [2] it was 0.6 µM; in assay [3], 12 µM; in assay [4] it was 15.2 µM.
